Fewer inactive variants are shown than the library holds.
B1: tRNA (parent)
chain: GUUCCGUUGGCGUAAUGGUAACGCGUCUCCCUCCUAAGGAGAAGACUGCGGGUUCGAGUCCCGUACGGAACG

Variants of: B1
Experiment: yeast fitness relative to wild type (ratio to wild type); higher = fitter; tRNA-Arg(CCU), competitive growth, 37 C, YPD
In short: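 Start and end populations of a pooled competition were compared by 100-nucleotide paired-end sequencing of gene amplicons. The Saccharomyces cerevisiae strains carried tRNA-Arg(CCU) gene variants at the native genomic locus, synthesised with a 3% per-site mutation rate at 69 sites, and competed in YPD at 37°C for 24 hours in six parallel replicates. Darwinian fitness relative to wild type was based on the change in genotype frequencies. Genotypes required ≥ 100 starting reads, and estimates < 0.5 were set to 0.5.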

Row | Variant | yeast fitness
1 | GUUGCGUUGGUGUUAUGGUAACGCGUCUCGCUCCUAAGGAGAAGACUGCGGGUUCGAGUCCCGUACGGUACG [C4G C11U A14U C30G A69U] | ≤ 0.5
2 | GUUGCGUUGGCGUAAUGGUAAUGCGUCUCCCUCGUUAGGAGAAGACUGCGGGUUCGAGUCCCGUACAGAACG [C4G C22U C34G A36U G67A] | ≤ 0.5
3 | GUUGCGUUGGCGUAAUGGUAACGCGUCUCCCUCCUGAAGUGAAGACUGCGGGUUCGAGUCCCGUACGGAACG [C4G A36G G38A A40U] | ≤ 0.5
4 | GUUGCGUUGGCGUAAUGGUAACGCGUCUCCCUCCUAAGGAGAUCACUGCGGGUUCGAGUCCCGUACGGAACG [C4G A43U G44C] | 0.531
5 | GUUGGGUUGGCGUAAUGGUAACGCGUCUGCCUCCUAAGGAGAAGACUGCGGGUUCGAGUCCCGUACGGAACG [C4G C5G C29G] | ≤ 0.5
6 | GUUGGGUCGGCGUAAUGGUAACCCGUCUUCCUCCUAAGGAGAAGUCUGCGGGUUCGAGUUCUGUACGGACCG [C4G C5G U8C G23C C29U A45U C60U C62U A70C] | ≤ 0.5
7 | GUUGCGUUGGCGUAAUGGUAACGCGUCUCCCUCCUAAGGAGAAGGCUGCGGGUUCGAGUCCCGUACGCAACG [C4G A45G G68C] | 0.567
8 | GUUGGGUUGGCGUAAUGGUAACGCGUCUCCAUCCCAAGGAGAAGAAUGCGGGUUCGAGUCCCGUACAGAACG [C4G C5G C31A U35C C46A G67A] | ≤ 0.5
9 | GUUGCGUUGGCGUAAUGGUAACGCGUCUCCCUCCUAAGGAGACGACUGCGGGUUAGCGUCCCGUACGGAACG [C4G A43C C55A A57C] | ≤ 0.5
10 | GUUGCGUUGGCGUAAUGGUAACGCGUCUCCCUCCUAAGGAGAAGGCUGCGGGUUCGUGUCCCGUAUGGAACG [C4G A45G A57U C66U] | 0.512
11 | GUUGCGUUGGGGUAAUGGCAACCCGUCGCCCUCCUAAGGAGAAGACUGCGGGUUCGAGUCGCGUACGGAACG [C4G C11G U19C G23C U28G C61G] | ≤ 0.5
12 | GUUGUGUUGGCGAAAUGGUAACGCGUCUCCCUCCUAAGGCGAAGACUGCGGGUUCGAAUCCCGUACGCAACG [C4G C5U U13A A40C G58A G68C] | ≤ 0.5
13 | GUUGCGUUGGGGUAAUGGUAACGCGUCUCCCUGCUAAGGAGAAGACAGCGGGUUCGAGUCCCGUACGGAACG [C4G C11G C33G U47A] | ≤ 0.5
14 | GUUGCGUUGGCGUAAUGGUAGCGCGUCUCCGUGCUAAGGAGAAGACUGCGGGUUCGAGUCCCGUACGGAACG [C4G A21G C31G C33G] | ≤ 0.5
15 | GUUGAGUUGGCGUAAAAGUAACGCGUCUCCCUCCUAAGGAGAAGACUGCAGGUUCGAGUCCCGUACGGAACG [C4G C5A U16A G17A G50A] | ≤ 0.5
16 | GUUGUGUUGGCGUAAUGGUAACGCGUCUCUCUCCUAAGAAGAAGACUGCGGGUUCGAGUCCCGUACGGAACG [C4G C5U C30U G39A] | ≤ 0.5
17 | GUUGAGUUGGCGUAAUGGUAUCGCGUCUCCCUCGUAAGGAGAAGACUGCGGGUUCGAGUCCCGUACGGAACG [C4G C5A A21U C34G] | ≤ 0.5
18 | GUUGCGUUGGCGUAAUGGUAAUGCGUCUCUCUUCUAAGGAGAAGCCUGCGGGUUCGAGUCCCGUACGGAACG [C4G C22U C30U C33U A45C] | ≤ 0.5
19 | GUUGCGUUGGCGUAAUGGUAACGCGUCUCCCUCCUAAGGUGAAGACUGCGGGUUCGAGUCCCGUACGGUACG [C4G A40U A69U] | 0.72

Row | Variant | yeast fitness
20 | GUUGCGUUGGCGUAAUGGUAAAGCGUCUCCCUCCUAAGGAGAAGACUGCGGGUUCGAGUCCCGUACGGAACG [C4G C22A] | 0.767
21 | GUUGCGUUGGCGUAAUGGUAAAGCGUUUCCCUCCUAAGGAGAAGACUGCGGGUUCGAGUCCCCUACGGAACG [C4G C22A C27U G63C] | 0.735
22 | GUUGCGUUGGCGUAAUGGUAACGCGUCUCCCUCCUAAGGGGAAGACUGCGGGUUUGAGUCCCGUACGGAACG [C4G A40G C55U] | ≤ 0.5
23 | GUUGCGUUGGGGUAAUGGUAACGCGUCUCCCUCCUAAGGAGAAGACUGCGGGUUUGAGUCACGUACAGAACG [C4G C11G C55U C61A G67A] | ≤ 0.5
24 | GUUGCGUUGGUGUAAUGGUAACGCGUCUCCCUACUAAGGAGAAGACUGCGGGUUCGAGCCCCGUACGGAACG [C4G C11U C33A U59C] | 0.707
25 | GUUGCGUUGGAGUUAUGGUAAAGGGUCUCCCUCCUAAGGAGAAGACUGCGGGUUCGAGUCCCGUACGGAACG [C4G C11A A14U C22A C24G] | ≤ 0.5
26 | GUUGCGUUGGCGUAAUGGUAACGCGUCUCCCUCCUAAGGAGAAGACUGCGGGUUCGAGUCCCGUUCGUAACG [C4G A65U G68U] | 1.11
27 | GUUGCGUUGGCGUAAUGGUAGCGCGUCUCCCUCCUAAGGAGAAGUCUGUGGGUUCGAGUCCCGUACGGAACG [C4G A21G A45U C49U] | ≤ 0.5
28 | GUUGCGUUGGCGUAAUGGUAACGCGUCUCCCUCCUUAGGAGAAGAGUGCGGGUUCGAGUCCAGUACGGCACG [C4G A36U C46G C62A A69C] | ≤ 0.5
29 | GUUGAGUUGGCGUAAUGGUAACGCGUCUCCCUCCUAAGGAGAAGACUGCGGGUUCGAGUCCCGUACGGAACG [C4G C5A] | 0.765
30 | GUUGCGUUGGCGUAAUGGUAACGUGUCUCCCUCCUAAGGAGAAGCCUGCGGGUUCGAGUCCCGUACGGAACG [C4G C24U A45C] | 0.6
31 | GUUGCGUUGGCGUAAUGGUAACGCGUCUCCCUCCUAGGGAGAGGACUGCGGGUUCGAGUCCCGUACGGUACG [C4G A37G A43G A69U] | ≤ 0.5
32 | GUUGCGUUGGCGUAAUGGUAACGCGUCUCCCUCCUAAGGUGCAGACUGCGGGUUCGCGUCCCGUACGGAACG [C4G A40U A42C A57C] | ≤ 0.5
33 | GUUGUGUAGGCAUAAUGGUAACGCGUCUCCCUCCUAAGGAGAAGACUACGGGUUCGAGUCCCGUACGGAACG [C4G C5U U8A G12A G48A] | ≤ 0.5
34 | GUUGCGUUGGGGUAAUGGUAACGCGUGUCCCUCCUAAGGAGAAGACUGCGGGUUCGGGGCCCGUACGGAACG [C4G C11G C27G A57G U59G] | ≤ 0.5
35 | GUUGCGUUGGCGUAAUGGUAACGCGUCUCCCUCCUAAGGAGACGACUGCGGGUUCGAGUCCCGUACGGAACG [C4G A43C] | 0.853
36 | GUUGCGUUGGGGUAAUGGUAACGCGUCUCCCUCCUAAGGAGAAGACUGCGGGUUUGAGUCCCGUACGGAACG [C4G C11G C55U] | ≤ 0.5
37 | GUUGCGUUGGCGUAAUGGUAACGCGUCUCCCUCCUAAGGAGACGACUGCGGGUUCGAGUCCAGUACGGAACG [C4G A43C C62A] | ≤ 0.5
